Test [1] deals with T1, Mu-type opioid receptor (Cavia porcellus, UniProt P97266). In words: Inhibitory activity against Opioid receptor mu 1 in an in vitro guinea pig ileum assay; '-' indicates inactive. Format: tissue-based.
For test [2], the system named is Delta-type opioid receptor. In words: GPI/MVD ratio is based on Ke (antilog of pA2 value of antagonistic activity of compound for delta opioid receptor) and IC50 values. Format: functional.
In test [3] the target is Mu-type opioid receptor (Cavia porcellus) (UniProt P97266). To be noted: Ileum.
Chain of Mu-type opioid receptor (Cavia porcellus) (P97266 whole entry): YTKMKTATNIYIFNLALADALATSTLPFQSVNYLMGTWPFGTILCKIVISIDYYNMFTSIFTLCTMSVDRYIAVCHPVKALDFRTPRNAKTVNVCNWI
Test [4] addresses Delta-type opioid receptor (Mus musculus) (UniProt P32300). To be noted: Vas deferens.
For test [5], the target named is T2, Delta-type opioid receptor (Rattus norvegicus, UniProt P33533). The test is described as follows: Binding affinity for Opioid receptor delta 1 by displacement of [3H]- DPDPE. The method in brief:
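Rat brain (Sprague–Dawley, minus cerebellum) synaptosomal membranes, preincubated to strip endogenous opioids. Equilibrium displacement of [3H]DPDPE (δ) or [3H]DAGO (μ); nonspecific binding defined with 2 μM unlabeled ligand. Peptides spanned 3–4 log units.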
Background: Loss of bound radioactivity is the signal in a displacement assay; it reports binding, not function.

Test [6] has as its target Mu-type opioid receptor (Cavia porcellus) (UniProt P97266). The test is described as follows: Antagonist activity against Opioid receptor mu 1 in guinea pig ileum assay; '-' indicates inactive. The class given is functional, tissue-based. In outline: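 Electrically stimulated mouse vas deferens or guinea pig ileum strips in Krebs' solution; agonist concentration–response curves run without and with rising antagonist concentrations; pA2 by Schild (Arunlakshana–Schild) analysis.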

For test [7], the target named is Mu-type opioid receptor (Rattus norvegicus, UniProt P33535). The test is described as follows: Binding affinity for Opioid receptor mu 1 by displacement of [3H]- DAGO. The method in brief: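 Rat brain (Sprague–Dawley, minus cerebellum) synaptosomal membranes, preincubated to strip endogenous opioids. Equilibrium displacement of [3H]DPDPE (δ) or [3H]DAGO (μ); nonspecific binding defined with 2 μM unlabeled ligand. Peptides spanned 3–4 log units. Duplicates, ≥3 membrane preparations; Ki by Cheng–Prusoff; mean ± SEM, n = independent preparations.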
Chain of Mu-type opioid receptor (Rattus norvegicus, UniProt P33535) (P33535 whole entry): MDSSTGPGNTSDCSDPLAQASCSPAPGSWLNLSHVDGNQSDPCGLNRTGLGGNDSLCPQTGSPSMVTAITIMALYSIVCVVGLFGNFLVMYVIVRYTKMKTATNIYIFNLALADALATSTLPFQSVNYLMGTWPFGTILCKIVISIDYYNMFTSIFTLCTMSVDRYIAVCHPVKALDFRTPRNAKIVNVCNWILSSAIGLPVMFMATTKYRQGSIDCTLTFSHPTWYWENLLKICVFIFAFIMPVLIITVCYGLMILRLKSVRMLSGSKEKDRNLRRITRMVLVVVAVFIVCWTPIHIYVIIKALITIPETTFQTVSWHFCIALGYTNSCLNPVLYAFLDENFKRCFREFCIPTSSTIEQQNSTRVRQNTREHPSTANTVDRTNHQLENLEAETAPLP

Test [8] deals with T1, Mu-type opioid receptor. In words: Inhibitory activity against Opioid receptor mu 1 in an in vitro guinea pig ileum assay. Format: tissue-based.
Test [9] addresses Opioid receptors; mu & delta (Rattus norvegicus) (UniProt P33533+P33535). The test is described as follows: Ratio of the affinity for delta and mu opioid receptors (Ki mu/Ki delta) shows delta opioid receptor selectivity. The class given is protein assay.
In test [10] the target is Delta-type opioid receptor (Mus musculus, UniProt P32300). The test is described as follows: Antagonist activity against Opioid receptor delta 1 in mouse vas deferens assay.
Chain of Delta-type opioid receptor (Mus musculus, UniProt P32300) (P32300 whole entry): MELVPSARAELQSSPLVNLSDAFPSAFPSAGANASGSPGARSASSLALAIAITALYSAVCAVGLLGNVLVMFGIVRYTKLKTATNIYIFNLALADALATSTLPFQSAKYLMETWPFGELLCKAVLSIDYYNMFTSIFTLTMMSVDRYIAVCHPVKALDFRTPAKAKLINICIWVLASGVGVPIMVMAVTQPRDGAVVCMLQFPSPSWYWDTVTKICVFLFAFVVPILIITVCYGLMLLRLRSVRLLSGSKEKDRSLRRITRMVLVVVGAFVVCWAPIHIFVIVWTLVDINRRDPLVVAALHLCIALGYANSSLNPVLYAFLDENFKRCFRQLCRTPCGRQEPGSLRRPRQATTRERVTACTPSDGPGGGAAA
Test [11] concerns the target T1, Mu-type opioid receptor. The test is described as follows: Antagonist activity against Opioid receptor mu 1 iin a guinea pig ileum assay.
Test [12] concerns the target Delta-type opioid receptor (Mus musculus) (UniProt P32300). To be noted: Vas deferens. The source holds these as a separate data set.
For test [13], the target named is T2, Delta-type opioid receptor. In words: Agonist activity for Opioid receptor delta 1. The class given is functional.

For orientation: IC50 means the point on the concentration scale where inhibition reaches its midpoint. High values mean lower potency, low ones higher potency. As a reminder, the pA2 is the negative logarithm of the molar antagonist concentration that doubles the agonist concentration needed for the same response. For orientation: Ki means a measure of affinity in units of concentration, obtained from inhibition or displacement. The low end stands for tighter binding, the high end for weaker binding. One may read the Kb as the affinity of an antagonist, worked out from how it opposes an agonist. Low readings indicate a more potent antagonist, high ones a less potent antagonist.

Calls of active or inactive are those of the source. No cut-off for these calls is given here. Where a SMILES comes first, the peptide text is derived from it. [ ]: non-standard residue; d: D form. ξ: configuration not given here. Dmt = Cc1cc(O)cc(C)c1C[C@H](N)C(=O)O; NMeY = CN[CH](Cc1ccc(O)cc1)C(=O)O; Tic = O=C(O)[CH]1Cc2ccccc2CN1; ξTic = O=C(O)C1Cc2ccccc2CN1 Some results are limits rather than exact numbers.

T1 sequence (P97266 whole entry): as the sequence (P97266 whole entry) above
Chain of Delta-type opioid receptor (Mus musculus) (P32300 whole entry): as the sequence (P32300 whole entry) above
Chain of Opioid receptors; mu & delta (Rattus norvegicus) (P33533 whole entry, looked up): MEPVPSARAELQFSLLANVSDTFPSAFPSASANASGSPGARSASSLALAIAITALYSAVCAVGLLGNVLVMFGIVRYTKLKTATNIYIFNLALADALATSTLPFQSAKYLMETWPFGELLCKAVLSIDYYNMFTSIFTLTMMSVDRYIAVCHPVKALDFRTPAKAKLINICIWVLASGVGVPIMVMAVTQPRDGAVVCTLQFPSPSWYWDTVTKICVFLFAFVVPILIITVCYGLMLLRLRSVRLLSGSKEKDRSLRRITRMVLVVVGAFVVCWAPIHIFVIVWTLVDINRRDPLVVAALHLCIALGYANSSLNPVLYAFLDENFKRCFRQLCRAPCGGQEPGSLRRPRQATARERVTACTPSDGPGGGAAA
Chain of Opioid receptors; mu & delta (Rattus norvegicus) (P33535 whole entry, looked up): as the sequence (P33535 whole entry) above
T2 sequence (P33533 whole entry): as the sequence (P33533 whole entry, looked up) above

In the case of `Oc1ccc2c3c1O[C@H]1c4[nH]c5ccccc5c4C[C@@]4(O)[C@@H](C2)N(CC2CC2)CC[C@]314` [NALTRINDOLE], the IC50 result on Mu-type opioid receptor [1] is reported as “Not Active”. The Ratio in [2] came out at 76. The pA2 in test [3] came to 7.3; in test [4], 9.2.

For `CN[C@@H](Cc1c(C)cc(O)cc1C)C(=O)N1Cc2ccccc2C[C@H]1C(=O)N[C@@H](C)C(=O)O`, the values for the Ki (in [5]; on Mu-type opioid receptor [7]) were 0.136 nM and 5850 nM, respectively. Besides, the pA2 entry in test [6] is “inactive”. Besides, the half-maximal inhibitory concentration (IC50) against Mu-type opioid receptor [8] is more than 10000 nM. In addition, the Ratio in test [2] was more than 7100; in test [9] it was 43000. Besides, the Kb in test [10] was 1.58 nM.

For `CN[C@H](Cc1c(C)cc(O)cc1C)C(=O)N1Cc2ccccc2C[C@H]1C(=O)N[C@@H](C)C(=O)O`, the Ki in test [5] was 106 nM; on Mu-type opioid receptor [7] it was 19200 nM. Further, the Ratio in test [9] was found to be 181.

In the case of `Cc1cc(O)cc(C)c1CC(C)C(=O)N1Cc2ccccc2CC1C(=O)O` (centres undefined), the Ki was determined as 1300 nM in [5] and 71400 nM on Mu-type opioid receptor [7]. Moreover, in test [9], the Ratio was determined as 55.

For `Cc1cc(O)cc(C)c1C[C@H](N)C(=O)N1Cc2ccccc2C[C@H]1C(=O)NC(C)C(=O)O` (some centres undefined), in test [6], the pA2 result was “inactive”. For the same compound, the values for the Ratio in test [2] and in test [9] were more than 2500 and 20400, respectively. Also, the pA2 in test [4] worked out at 8.4.

Take `Cc1cc(O)cc(C)c1C[C@@H](C(=O)N1Cc2ccccc2C[C@H]1C(=O)N[C@@H](C)C(=O)O)N(C)C`: the inhibition constant (Ki) in [5] came to 0.0755 nM; at Mu-type opioid receptor [7] it was 1520 nM. In addition, the antagonist equilibrium constant (Kb) was 1580 nM on Mu-type opioid receptor [11] and 0.251 nM in [10]. Further, the IC50 entry against Mu-type opioid receptor [1] is recorded as “Not Active”. The values for the Ratio in test [2] and in [9] were 7180 and 20000, respectively.

Turning to `Cc1cc(O)cc(C)c1C[C@@H](N)C(=O)N1Cc2ccccc2C[C@H]1C(=O)N[C@@H](C)C(=O)O`, the figures for the Ki (in [5]; on Mu-type opioid receptor [7]) were 13 nM and 2560 nM, respectively. For the same compound, in [6], the pA2 result was “inactive”. Besides, the IC50 on Mu-type opioid receptor [8] was more than 10000 nM. Moreover, the Ratio in [2] is more than 88; in test [9], 197. In [4], this compound gave a pA2 of 6.9.

`CN[C@@H](Cc1c(C)cc(O)cc1C)C(=O)N1Cc2ccccc2CC1C(N)=O` (some centres undefined): the inhibition constant Ki in [5] was 0.383 nM; on Mu-type opioid receptor [7], 955 nM. The compound further came in with a half-maximal inhibitory concentration (IC50) at Mu-type opioid receptor [8] of more than 10000 nM. The Ratio was more than 4550 in test [2] and 2490 in test [9]. This compound showed a Kb in test [10] of 2.51 nM.

For `CNC(Cc1ccc(O)cc1)C(=O)N1Cc2ccccc2CC1C(=O)O` (centres undefined) (H-[NMeY]-[Tic]-OH; configuration not given here), the figures for the Ki (in test [5]; at Mu-type opioid receptor [7]) were 74.7 nM and 12400 nM, respectively. Further, the Ratio in test [9] turned out to be 166.

Regarding `Cc1cc(O)cc(C)c1C[C@@H](C(=O)N1Cc2ccccc2CC1C(N)=O)N(C)C` (some centres undefined), the inhibition constant Ki was 0.309 nM in test [5] and 511 nM at Mu-type opioid receptor [7]. The Kb at Mu-type opioid receptor [11] was 501 nM; in [10], 0.126 nM. Further, the 50% inhibitory concentration (IC50) result on Mu-type opioid receptor [1] is “Not Active”. For the same compound, the results for the Ratio in test [2] and in test [9] were 4500 and 1660, respectively.

Take `N[C@@H](Cc1ccc(O)cc1)C(=O)N1Cc2ccccc2C[C@H]1C(=O)O` (H-Tyr-[Tic]-OH): the Ki in test [5] came out at 192 nM; at Mu-type opioid receptor [7], 28400 nM. In addition, the Ratio in test [9] was determined as 148.

For `Cc1cc(O)cc(C)c1CC(N)C(=O)N1Cc2ccccc2C[C@H]1C(=O)O` (single isomer, unassigned), the pA2 entry in [6] and in test [12] was “inactive” throughout. The compound also showed a Ki on Mu-type opioid receptor [7] of 11000 nM. For the same compound, the IC50 result against Mu-type opioid receptor [1] was “Not Active”.

Regarding `Cc1cc(O)cc(C)c1C[C@H](N)C(=O)N1Cc2ccccc2CC1C(N)=O` (some centres undefined) (H-[Dmt]-[ξTic]-NH2), the inhibition constant (Ki) in test [5] came out at 1.22 nM.

As for `Cc1cc(O)cc(C)c1C[C@H](N)C(=O)N1Cc2ccccc2C[C@H]1C(=O)O`, the pA2 result in [6] was “inactive”. Further, the half-maximal inhibitory concentration (IC50) against Mu-type opioid receptor [8] was more than 10000 nM. In test [4], the pA2 stood at 8.2.

`CC(C)[C@H](NC(=O)[C@H](CC(=O)O)NC(=O)[C@H](Cc1ccccc1)NC(=O)[C@@H](C)NC(=O)[C@@H](N)Cc1ccc(O)cc1)C(=O)N[C@H](C(=O)NCC(N)=O)C(C)C` [DELTORPHIN C] returned an IC50 in test [13] of 0.54 nM. That is a sub-nanomolar value.

Consider `Cc1cc(O)cc(C)c1C[C@H](C(=O)N1Cc2ccccc2C[C@H]1C(=O)N[C@@H](C)C(=O)O)N(C)C`, for which the Ki stood at 108 nM in test [5] and 19000 nM at Mu-type opioid receptor [7]. In addition, in test [9], the Ratio amounted to 176.

Turning to `Cc1cc(O)cc(C)c1C[C@H](N)C(=O)N1Cc2ccccc2C[C@H]1C(=O)N[C@@H](C)C(=O)O`, the 50% inhibitory concentration (IC50) on Mu-type opioid receptor [8] is more than 10000 nM.

As for `CN[C@H](Cc1c(C)cc(O)cc1C)C(=O)N1Cc2ccccc2CC1C(=O)O` (some centres undefined), the Ki came out at 3.19 nM in [5] and 2000 nM on Mu-type opioid receptor [7]. Besides, the pA2 entry in test [6] was “inactive”. Besides, the half-maximal inhibitory concentration (IC50) at Mu-type opioid receptor [8] is more than 10000 nM. The Ratio was more than 71 in test [2] and 628 in test [9]. Also, the Kb in test [10] is 158 nM.

Consider `CN[C@H](Cc1c(C)cc(O)cc1C)C(=O)N1Cc2ccccc2CC1C(N)=O` (some centres undefined), for which the Ki is 11.2 nM in [5] and 1330 nM on Mu-type opioid receptor [7]. In addition, the pA2 entry in test [6] and in test [12] was “inactive” in each case. Further, the IC50 result at Mu-type opioid receptor [1] is on record as “Not Active”. In test [9], the Ratio is 119.

In the case of `CN[C@@H](Cc1c(C)cc(O)cc1C)C(=O)N1Cc2ccccc2CC1C(=O)O` (some centres undefined), the Ki in test [5] was 0.203 nM; at Mu-type opioid receptor [7], 379 nM. The pA2 entry in test [6] is “inactive”. Moreover, the half-maximal inhibitory concentration (IC50) at Mu-type opioid receptor [8] was more than 10000 nM. Further, the Ratio in [2] is more than 3570; in test [9], 1870. The Kb in test [10] is 3.16 nM.

`Cc1cc(O)cc(C)c1C[C@H](C(=O)N1Cc2ccccc2CC1C(=O)O)N(C)C` (some centres undefined): the figures for the inhibitory constant (Ki) (in test [5]; at Mu-type opioid receptor [7]) were 5.74 nM and 13100 nM, respectively. Also, the pA2 entry in test [6] is “inactive”. Moreover, the IC50 on Mu-type opioid receptor [8] is more than 10000 nM. The values for the Ratio in test [2] and in [9] were more than 4200 and 2280, respectively. Besides, in [10], the Kb was 2.51 nM.

As for `Cc1cc(O)cc(C)c1C[C@@H](C(=O)N1Cc2ccccc2CC1C(=O)O)N(C)C` (some centres undefined), the inhibition constant Ki was found to be 0.118 nM in [5] and 2440 nM at Mu-type opioid receptor [7]. Moreover, the antagonist dissociation constant (Kb) on Mu-type opioid receptor [11] was 1580 nM; in [10] it was 0.398 nM. Further, the IC50 result against Mu-type opioid receptor [1] is listed as “Not Active”. Also, the Ratio in [2] stood at 5640; in [9], 20600.

In the case of `CN(C)[C@@H](Cc1ccc(O)cc1)C(=O)N1Cc2ccccc2CC1C(=O)O` (some centres undefined), the values for the Ki (in [5]; on Mu-type opioid receptor [7]) were 43.5 nM and 11500 nM, respectively. Further, the Ratio in test [9] amounted to 265.

The values above are taken from ChEMBL document CHEMBL1130156, “Evolution of the Dmt-Tic pharmacophore: N-terminal methylated derivatives with extraordinary delta opioid antagonist activity” (J Med Chem, 1997).
